Assay [1] relates to KBM5. Briefly: Inhibition of TNF-induced NF-kappaB activation in human KBM5 cells at 50 uM preincubated for 4 hrs followed by TNF addition measured after 30 mins by EMSA relative to control. It counts as cell-based. In short, it runs like this: (§1)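 KBM-5 cells (IMDM, 15% FBS) were pretreated 4 h, then stimulated with bacteria-derived human recombinant TNF at 0.1 nM for 30 min. Nuclear extracts (15 μg protein) were incubated with 16 fmol 32P-labelled 45-mer HIV-LTR NF-κB oligonucleotide for 30 min at 37 °C. Complexes were resolved on 6.6% native polyacrylamide gels, and bands were quantified by phosphorimaging.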

Assay [2] relates to KBM5. The assay can be described thus: Inhibition of TNF-induced NF-kappaB activation in human KBM5 cells at 10 uM preincubated for 4 hrs followed by TNF addition measured after 30 mins by EMSA relative to control. It counts as cell-based. In short, it runs like this: as §1
(A gel shift assay detects complexes by their altered migration in electrophoresis.)

Assay [3] can be described thus: Antiproliferative activity against human U266 cells after 72 hrs by MTT assay. It counts as functional, cell-based. Particulars: U-266, 72 h. In short, it runs like this: (§2)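 Cells seeded at 5 × 10^3 per well in triplicate and exposed to 1, 5, 10, 25, 50, 100 or 200 μM for 72 h at 37 °C. MTT was added for 2 h, then SDS/DMF extraction buffer overnight, and A570 was read. Results are % viability, mean ± SD. Media: KBM-5 in IMDM/15% FBS; Jurkat and U266 in RPMI 1640; A549 in DMEM/10% FBS; all with penicillin/streptomycin.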
In general terms: Tetrazolium dyes change colour on reduction, which living cells bring about.

The next assay concerns A549. Briefly: Antiproliferative activity against human A549 cells after 72 hrs by MTT assay. It is filed as functional, cell-based. To be noted: A549, 72 h. In short, it runs like this: as §2
Another assay relates to Jurkat. The assay can be described thus: Antiproliferative activity against human Jurkat cells after 72 hrs by MTT assay. It counts as functional, cell-based. The procedure, abridged: as §2
Assay [4] in a line: Antiproliferative activity against human KBM5 cells after 72 hrs by MTT assay. It counts as functional, cell-based. To be noted: KBM5, 72 h. In short, it runs like this: as §2
For assay [5], the system named is KBM5. Briefly: Inhibition of TNF-induced NF-kappaB activation in human KBM5 cells at 25 uM preincubated for 4 hrs followed by TNF addition measured after 30 mins by EMSA relative to control. It counts as cell-based. The procedure, abridged: as §1

Usually IC50 stands for the midpoint of a concentration-inhibition curve. Low values mean greater potency in that assay, high ones weaker potency in that assay.

Turning to `COc1cc(/C=C/C(O)=C/C(=O)/C=C/c2ccc(O[C@@H]3O[C@H](C(=O)O)[C@@H](O)[C@H](O)[C@H]3O)c(OC)c2)ccc1O`, the fold change (FC) in the assay on KBM5 [1] was determined as 5.1; in the assay on KBM5 [2], 5.3; in the assay on KBM5 [5], 5.3. In addition, the IC50 (in assay [3]; in the assay on A549; with Jurkat; in assay [4]) was over 200 µM in each case.

Take `COc1cc(/C=C/C(=O)CC(=O)/C=C/c2ccc(O)c(OC)c2)ccc1O` [CURCUMIN]: the fold change (FC) with KBM5 [1] came out at 0.8; in the assay on KBM5 [2], 3; in the assay with KBM5 [5], 1. For the same molecule, the IC50 in assay [3] came out at 7.57 µM; in the assay on A549, 17.3 µM; in the assay with Jurkat it was 4.29 µM; in assay [4], 3.84 µM.

As to `COc1cc(/C=C/C(=O)/C=C(O)/C=C/c2ccc(O[C@@H]3O[C@H](C(=O)O)[C@@H](O)[C@H](O)[C@H]3O)c(OC)c2)ccc1O[C@@H]1O[C@H](C(=O)O)[C@@H](O)[C@H](O)[C@H]1O`, the fold change (FC) in the assay with KBM5 [1] turned out to be 5.5; with KBM5 [2], 5.6; with KBM5 [5], 5.6. The IC50 (in assay [3]; with A549; in the assay with Jurkat; in assay [4]) was over 200 µM each time.

(Values after ChEMBL document CHEMBL3098083, “Curcumin glucuronides: assessing the proliferative activity against human cell lines” (Bioorg Med Chem, 2014).)
